The source made the active and inactive calls. The calls are words filed in the database; no cut-off is given here.
Columns and labels:
HCT-116 [1] = assay: Cytotoxicity against human HCT116 cells at 30 uM by MTS assay relative to control; format: functional
How it was run: (§1)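 MTS read-out (CellTiter 96 AQueous One) of proliferation in A549 or HCT-116 cells grown in DMEM with 10% FBS at 37 °C, 5% CO2. Taxol-resistant A549 cells were exposed for 72 h. Compounds were screened at 30 μM versus vehicle, with ≥50% inhibition counted active. Actives were then tested over a concentration range for IC50. Triplicate wells, three independent experiments, mean ± SD.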

HCT-116 [2] = assay: Cytotoxicity against human HCT116 cells by MTS assay; format: functional, cell-based; how it was run: as §1
MDA-MB-231 = assay: Cytotoxicity against human MDA-MB-231 cells at 30 uM by MTS assay; format: functional, cell-based
A549 [3] = assay: Cytotoxicity against human A549 cells by MTS assay; format: functional, cell-based; how it was run: as §1
HeLa = assay: Cytotoxicity against human HeLa cells at 30 uM by MTS assay; format: functional, cell-based
A549 [4] = assay: Cytotoxicity against human A549 cells at 30 uM by MTS assay relative to control; format: functional; how it was run: as §1
MCF7 = assay: Cytotoxicity against human MCF7 cells at 30 uM by MTS assay; format: functional, cell-based
HT-29 = assay: Cytotoxicity against human HT-29 cells at 30 uM by MTS assay; format: functional, cell-based
Sus scrofa [5] = organism: Sus scrofa; assay: Binding affinity to porcine tubulin after overnight incubation by streptavidin pull down assay
How it was run: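 Purified porcine neuronal tubulin incubated with biotin, biotinylated probe or control probe in NETN buffer at 4 °C. Streptavidin Dynabeads 1 h at 4 °C, six washes, then SDS-PAGE and α-tubulin immunoblot.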

A549 [6] = assay: Binding affinity to tubulin alpha in human A549 cells immunoblot based based pull down assay; format: cell-based
How it was run: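 A549 lysate in NETN buffer incubated with biotin, biotinylated probe or control probe at 4 °C, then streptavidin Dynabeads 1 h at 4 °C. Beads washed six times, bound proteins run on SDS-PAGE and immunoblotted for α-tubulin.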

A549 [7] = assay: Activation of spindle assembly checkpoint in human A549 cells assessed as mitotic index by measuring cells positive for histone H3 phosphorylation at Ser10 residue at 340 nM after 16 hrs by FITC staining based immunofluorescence assay (reference value: 3.23 +/- 0.15); format: functional
Sus scrofa [8] = organism: Sus scrofa; assay: Inhibition of porcine tubulin polymerization at 10 uM after 60 mins by spectrometric method
How it was run: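 Purified tubulin was incubated at 37 °C with compound at 5, 10 or 20 μM, with DMSO as vehicle. Polymerization was followed as the rise in absorbance at 340 nm over 60 min. Taxol (10 μM) and nocodazole (10 μM) served as controls. Three independent experiments were run.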

A549 [9] = assay: Activation of spindle assembly checkpoint in human A549 cells assessed as mitotic index by measuring cells positive for histone H3 phosphorylation at Ser10 residue at 340 nM after 8 hrs by FITC staining based immunofluorescence assay (reference value: 3.17 +/- 0.15); format: functional
A549 [10] = assay: Activation of spindle assembly checkpoint in human A549 cells assessed as mitotic index by measuring cells positive for histone H3 phosphorylation at Ser10 residue at 340 nM after 2 hrs by FITC staining based immunofluorescence assay (reference value: 2.67 +/- 0.21); format: functional
A549 [11] = assay: Activation of spindle assembly checkpoint in human A549 cells assessed as mitotic index by measuring cells positive for histone H3 phosphorylation at Ser10 residue at 340 nM after 4 hrs by FITC staining based immunofluorescence assay (reference value: 3.3 +/- 0.17); format: functional

SMILES	Activity (HCT-116 [1])	IC50 (HCT-116 [2])	Activity (MDA-MB-231)	IC50 (A549 [3])	Activity (HeLa)	Activity (A549 [4])	Activity (MCF7)	Activity (HT-29)	Activity (Sus scrofa [5])	Activity (A549 [6])	Activity_index (A549 [7])	inhibition (Sus scrofa [8])	Activity_index (A549 [9])	Activity_index (A549 [10])	Activity_index (A549 [11])
Cc1ccc(CNC(=S)SCc2nc3sc(C)cc3c(=O)[nH]2)cc1	>=50%	28 µM	inactive	26.5 µM	inactive	>=50%	inactive	inactive							
O=C(O)CCCC[C@@H]1SC[C@@H]2NC(=O)N[C@@H]21									inactive	inactive					
Cc1cc2c(=O)[nH]c(CSC(=S)NCc3ccc4c(c3)OCO4)nc2s1	>=50%	24.6 µM	inactive	14 µM	inactive	>=50%	inactive	inactive							
COC(=O)Nc1nc2cc(C(=O)c3cccs3)ccc2[nH]1 [NOCODAZOLE]											57.93	Active	28.57	9.83	14.57
Cc1cc2c(=O)[nH]c(CSC(=S)NCc3ccc(F)cc3F)nc2s1	>=50%	> 30 µM	inactive	16.2 µM	inactive	>=50%	inactive	inactive							
Cc1cc2c(=O)[nH]c(CSC(=S)NCc3ccc(Cl)cc3)nc2s1	>=50%	25.1 µM	inactive	11.3 µM	inactive	>=50%	inactive	inactive							

— ChEMBL document CHEMBL4152279, “Synthesis, cytotoxic evaluation and target identification of thieno[2,3-d]pyrimidine derivatives with a dithiocarbamate side chain at C2 position” (Eur J Med Chem, 2018)
